Experiment [1] has as its target T1, tRNA (guanine-N(1)-)-methyltransferase (Pseudomonas aeruginosa (strain ATCC 15692 / DSM 22644 / CIP 104116 / JCM14847 / LMG 12228 / 1C / PRS 101 / PAO1)) (UniProt Q9HXQ1).
T1 sequence (whole entry): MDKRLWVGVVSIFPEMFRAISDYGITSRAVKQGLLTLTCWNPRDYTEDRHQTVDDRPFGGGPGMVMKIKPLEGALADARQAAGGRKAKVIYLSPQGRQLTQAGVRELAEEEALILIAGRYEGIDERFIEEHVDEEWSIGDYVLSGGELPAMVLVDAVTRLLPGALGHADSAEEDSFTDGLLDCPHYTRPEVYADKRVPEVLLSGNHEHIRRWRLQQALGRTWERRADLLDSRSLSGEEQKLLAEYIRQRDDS
Description: Inhibition of Pseudomonas aeruginosa tRNA (guanine(37)-N1)-methyltransferase (Leu5 to Asp25 residues) expressed in Escherichia coli BL21 (DE3) Rosetta T1R cells assessed as reduction in S-adenosyl-L-homocysteine production preincubated for 30 mins followed by 1.5 to 15 uM of tRNALeu(CAG) substrate and SAM addition and measured after 60 mins by MTase-Glo assay.

In experiment [2] the target is T2, tRNA (guanine-N(1)-)-methyltransferase (Mycobacterium tuberculosis (strain ATCC 25618 / H37Rv)) (UniProt P9WFY7).
T2 sequence (whole entry): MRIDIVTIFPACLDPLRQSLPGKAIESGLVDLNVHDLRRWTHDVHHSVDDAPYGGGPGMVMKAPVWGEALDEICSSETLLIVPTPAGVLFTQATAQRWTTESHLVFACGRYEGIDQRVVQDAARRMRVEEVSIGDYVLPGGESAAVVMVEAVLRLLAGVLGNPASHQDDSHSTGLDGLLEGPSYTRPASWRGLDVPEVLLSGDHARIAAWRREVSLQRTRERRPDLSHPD
Nature of the experiment: Binding affinity to full length Mycobacterium tuberculosis tRNA (guanine(37)-N1)-methyltransferase expressed in Escherichia coli BL21 (DE3) assessed as thermal stabilization of protein by measuring change in melting temperature at 0.1 mM by SYPRO orange based thermal shift assay. The gist of the method: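 Thermal shift: 4 μM TrmD with 5× SYPRO Orange and ligand in 50 mM Tris-HCl pH 8, 150 mM NaCl, 1 mM MgCl2, 1 mM DTT, 0.05% Tween-20. Buffer-only control. Heated from 25 to 95 °C in a real-time PCR instrument, and Tm taken as the unfolding midpoint. Ligand levels: SAH 2 mM, inhibitors 0.1 mM.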

Turning to `CCCCCCCCNCc1ccc(CNC(=O)c2csc3nc[nH]c(=O)c23)cc1`, in experiment [1], the inhibition entry is “Dose-dependent effect”. For `NC1CCN(Cc2ccc(CNC(=O)c3csc4nc[nH]c(=O)c34)cc2)CC1`, the ΔTm (in general, the shift of the melting midpoint relative to a reference) in experiment [2] fell in the range of 1 to 13 °C.
